From ChEMBL document CHEMBL1777756, “Discovery of Novel Benzo[a]phenoxazine SSJ-183 as a Drug Candidate for Malaria” (ACS Med Chem Lett, 2010)
Activity calls are given as the source filed them. The calls are words filed in the database; no cut-off is given here.

What was measured:
[1] = molecular target: D(3) dopamine receptor (Homo sapiens) (UniProt P35462); test: Inhibition of human recombinant D3 receptor at 1 uM
In short: (§1)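 Binding assays were run against a panel of 80 receptors at 1 μM compound. Percent inhibition was read for human recombinant receptors.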

Leishmania donovani [2] = test: Selectivity ratio of IC50 for Plasmodium falciparum K1 to IC50 for Leishmania donovani; type: functional
[3] = Selectivity index, ratio of IC50 for rat L6 cells to IC50 for Plasmodium falciparum K1; type: toxicity, cell-based; conditions: read-out: Ratio IC50
In short: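 Selectivity index is IC50 against L-6 cells divided by IC50 against chloroquine/pyrimethamine-resistant P. falciparum K1. Each IC50 is the mean of two independent assays.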

Plasmodium berghei [4] = test: Antimalarial activity against Plasmodium berghei ANKA expressing green fluorescent protein infected in NMRI mouse assessed as growth inhibition at 10 mg/kg, po qd administered for 3 consecutive days measured on day 4 post parasitic infection; type: functional; conditions: 96 h, read-out: GI
In short: (§2)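 Oral dosing once a day for three consecutive days to female NMRI mice infected with P. berghei GFP ANKA strain. n = 3 mice per dose, data from 2–3 independent experiments. Parasitemia inhibition read on day 4 postinfection. Mean survival days and the percentage of cured animals were recorded.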

Trypanosoma cruzi [5] = test: Selectivity ratio of IC50 for Plasmodium falciparum K1 to IC50 for Trypanosoma cruzi; type: functional
Plasmodium falciparum = test: Antimalarial activity against chloroquine and pyrimethamine resistant Plasmodium falciparum K1; type: functional, organism-based
In short: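 IC50 was determined in vitro against the chloroquine- and pyrimethamine-resistant P. falciparum K1 strain. Values are the mean of two independent assays.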

Plasmodium berghei [6] = test: Antimalarial activity against Plasmodium berghei NK-65 infected in ICR mouse assessed as survival days at 100 mg/kg, po administered as single dose (reference value: 6 days); type: functional
In short: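 Female ICR mice infected with P. berghei NK-65 received a single oral dose of 100 mg/kg on day 1. The compound was given as a suspension in 5% glucose/10% ethanol or in 7% Tween 80/3% ethanol. Parasitemia was read on day 4 as percent reduction relative to untreated controls, and mean survival days were recorded.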

[7] = Biodistribution in mouse urine at 100 mg/kg, po administered as single dose; type: ADME, organism-based; design: dose 100 mg/kg, route oral; conditions: in vivo
In short: (§3)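 Mice received a single oral dose of 100 mg/kg. Urine, eyes and organs were then checked by eye for the purple/blue colour of the compound formulation.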

[8] = Selectivity ratio of IC50 for Plasmodium falciparum K1 to IC50 for Trypanosoma brucei rhodesiense; type: functional
[9] = Toxicity in S9 fraction at 2 uM by micronucleus test; type: subcellular; conditions: s9, 2 µM
In short: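 In vitro micronucleus test at 2.0 μM, run both without and with S9.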

Plasmodium berghei [10] = test: Antimalarial activity against Plasmodium berghei ANKA expressing green fluorescent protein infected in NMRI mouse assessed as survival days at 100 mg/kg, po qd administered for 3 consecutive days; type: functional
In short: (§4)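 Female NMRI mice infected with GFP-expressing P. berghei ANKA were dosed orally once daily for three consecutive days, 3 mice per dose level, in 2 to 3 independent experiments. Parasitemia was read on day 4 post-infection, and mean survival days were recorded along with the percentage of cured animals.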

[11] = Toxicity in S9 fraction at 1000 uM by chromosomal aberration test; type: subcellular; conditions: s9, 1000 µM
In short: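 Chromosome aberration test at 1000 μM, run both without and with S9 metabolic activation.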

Trypanosoma cruzi [12] = test: Antiparasitic activity against Trypanosoma cruzi; type: functional, organism-based
Plasmodium berghei [13] = test: Antimalarial activity against Plasmodium berghei ANKA expressing green fluorescent protein infected in NMRI mouse assessed as growth inhibition at 100 mg/kg, po qd administered for 3 consecutive days measured on day 4 post parasitic infection; type: functional; conditions: 96 h, read-out: GI; in short: as §2
Mus musculus [14] = test: Toxicity in NMRI mouse infected with Plasmodium berghei ANKA expressing green fluorescent protein assessed as lethality at 2000 mg/kg, po qd administered for 3 consecutive days; type: organism-based; design: dose 2000 mg/kg, route oral; conditions: in vivo
Plasmodium berghei [15] = test: Antimalarial activity against Plasmodium berghei ANKA infected in NMRI mouse assessed as survival days at 100 mg/kg, po administered as single dose; type: functional
In short: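 Female NMRI mice infected with P. berghei ANKA received a single oral dose of 100 mg/kg. Three independent experiments were run with 3 mice each. Mean survival days were averaged across the experiments.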

Plasmodium berghei [16] = test: Antimalarial activity against Plasmodium berghei ANKA expressing green fluorescent protein infected in NMRI mouse assessed as survival days at 10 mg/kg, po qd administered for 3 consecutive days; type: functional; in short: as §4
Plasmodium berghei [17] = test: Antimalarial activity against Plasmodium berghei NK-65 infected in ICR mouse assessed as inhibition of parasitemia at 100 mg/kg, po administered as single dose on day 1 measured on day 4; type: functional
In short: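 Compound was formulated at 100 mg/kg in 5% glucose/10% ethanol or in 7% Tween 80/3% ethanol. The suspension was given as a single oral dose on day 1 to female ICR mice infected with P. berghei NK-65. Parasitemia was determined on day 4 after infection. Treated-group mean is expressed as percent difference from the control-group mean.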

Leishmania donovani [18] = test: Antiparasitic activity against Leishmania donovani; type: functional, organism-based
Plasmodium berghei [19] = test: Antimalarial activity against Plasmodium berghei ANKA expressing green fluorescent protein infected in NMRI mouse assessed as growth inhibition at 30 mg/kg, po qd administered for 3 consecutive days measured on day 4 post parasitic infection; type: functional; conditions: 96 h, read-out: GI; in short: as §2
Plasmodium berghei [20] = test: Antimalarial activity against Plasmodium berghei str. ANKA infected in mouse assessed as cure rate at 100 mg/kg, po administered as three daily dose; type: functional, organism-based; design: dose 100 mg/kg; in short: as §2
[21] = Oral bioavailability in Sprague-Dawley rat; type: ADME, organism-based; conditions: in vivo
In short: (§5)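 Male Sprague–Dawley rats received 2.8 mg/kg intravenously or 21.5 mg/kg orally, and the plasma concentration–time profile was followed. Oral bioavailability and terminal half-life after iv dosing were derived.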

L6 = test: Cytotoxicity against rat L6 cells; type: cell-based
In short: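 Cytotoxicity was tested against L-6 rat myoblasts, with IC50 determined. Values are the mean of two independent assays.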

[22] = Terminal-half life in iv dosed Sprague-Dawley rat; type: ADME, organism-based; conditions: in vivo, read-out: beta t1/2 (converted); in short: as §5
Plasmodium berghei [23] = test: Antimalarial activity against Plasmodium berghei ANKA expressing green fluorescent protein infected in NMRI mouse assessed as survival days at 30 mg/kg, po qd administered for 3 consecutive days; type: functional; in short: as §4
[24] = molecular target: T1, Adenosine receptor A3 (Homo sapiens) (UniProt P0DMS8); test: Inhibition of human recombinant A3 receptor at 1 uM; in short: as §1
T1 sequence (whole entry): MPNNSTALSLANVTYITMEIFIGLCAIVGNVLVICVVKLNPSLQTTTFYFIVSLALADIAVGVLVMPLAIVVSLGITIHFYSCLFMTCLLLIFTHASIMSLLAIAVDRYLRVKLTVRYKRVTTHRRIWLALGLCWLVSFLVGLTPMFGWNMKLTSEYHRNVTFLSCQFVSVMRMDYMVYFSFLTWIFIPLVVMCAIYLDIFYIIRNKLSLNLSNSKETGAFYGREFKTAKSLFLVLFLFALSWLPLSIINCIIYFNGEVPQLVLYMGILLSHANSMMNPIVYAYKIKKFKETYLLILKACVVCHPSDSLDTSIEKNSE

Mus musculus [25] = test: Biodistribution in mouse eyes at 100 mg/kg, po administered as single dose; type: ADME, organism-based, Eye; design: dose 100 mg/kg, route oral; conditions: in vivo; in short: as §3
[26] = Toxicity in rat at 1000 mg/kg by micronucleus test; type: organism-based; design: dose 1000 mg/kg; conditions: in vivo
In short: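 In vivo micronucleus test in rats dosed at 1000 mg/kg × 2.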

[27] = test system: Trypanosoma brucei rhodesiense; test: Antiparasitic activity against Trypanosoma brucei rhodesiense; type: functional, organism-based
Plasmodium berghei [28] = test: Antimalarial activity against Plasmodium berghei ANKA expressing green fluorescent protein infected in NMRI mouse assessed as cure rate at 100 mg/kg, po qd administered for 3 consecutive days; type: functional; in short: as §2
Plasmodium berghei [29] = test: Antimalarial activity against Plasmodium berghei ANKA expressing green fluorescent protein infected in NMRI mouse assessed as cure rate at 30 mg/kg, po qd administered for 3 consecutive days; type: functional; in short: as §2
Plasmodium berghei [30] = test: Antimalarial activity against Plasmodium berghei ANKA infected in NMRI mouse at 100 mg/kg, po administered as single dose; type: functional
In short: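 Female NMRI mice infected with P. berghei ANKA strain were given a single oral dose of 100 mg/kg. Three independent experiments were run with n = 3 mice per experiment. Inhibition of parasitemia and mean survival days are averaged across the experiments.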

Blood = test: Cytotoxicity in G6PD-deficient human blood assessed as hemolysis; type: tissue-based
Mus musculus [31] = test: Phototoxicity against mouse at 300 mg/kg, po; type: organism-based; design: dose 300 mg/kg, route oral; conditions: in vivo
In short: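 Mice dosed orally at 300 mg/kg were assessed for phototoxicity.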

D(3) dopamine receptor (Homo sapiens), sequence (P35462 whole entry): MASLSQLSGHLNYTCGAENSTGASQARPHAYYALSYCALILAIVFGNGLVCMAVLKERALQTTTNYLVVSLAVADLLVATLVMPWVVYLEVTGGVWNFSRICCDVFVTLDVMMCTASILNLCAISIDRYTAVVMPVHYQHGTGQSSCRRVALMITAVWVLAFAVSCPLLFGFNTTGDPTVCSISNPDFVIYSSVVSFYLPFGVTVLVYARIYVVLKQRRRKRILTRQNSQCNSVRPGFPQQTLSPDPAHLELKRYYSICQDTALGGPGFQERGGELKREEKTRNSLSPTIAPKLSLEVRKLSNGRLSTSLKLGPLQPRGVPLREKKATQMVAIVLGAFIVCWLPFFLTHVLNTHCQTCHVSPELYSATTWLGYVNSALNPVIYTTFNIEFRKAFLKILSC

CCN(CC)c1ccc2nc3c4ccccc4/c(=N\c4ccncc4)cc-3oc2c1
inhibition [1]: 80% | Ratio IC50 (Leishmania donovani [2]): > 1000 | selectivity ratio [3]: 7330 | inhibition in vivo at 10 mg/kg (Plasmodium berghei [4]): 26% | Ratio IC50 (Trypanosoma cruzi [5]): > 1000 | IC50 (Plasmodium falciparum): 0.0076 µM | MSD (Plasmodium berghei [6]): 14.6 days | Drug uptake [7]: Not Active | Ratio IC50 [8]: > 1000 | Activity [9]: Non-toxic | MSD (Plasmodium berghei [10]): >30 days | Activity [11]: Non-toxic | IC50 (Trypanosoma cruzi [12]): 11.3 µM | inhibition in vivo at 100 mg/kg (Plasmodium berghei [13]): > 99.9% | Activity (Mus musculus [14]): Non-toxic | MSD (Plasmodium berghei [15]): 16 days | MSD (Plasmodium berghei [16]): 4 days | inhibition in vivo at 100 mg/kg (Plasmodium berghei [17]): > 99.9% | IC50 (Leishmania donovani [18]): 6.5 µM | inhibition in vivo at 30 mg/kg (Plasmodium berghei [19]): 99% | Activity (Plasmodium berghei [20]): Active | bioavailability [21]: 30% | IC50 (L6): 55.7 µM | half-life [22]: 5.5 h | MSD (Plasmodium berghei [23]): 27.2 days | inhibition [24]: 80% | Drug uptake (Mus musculus [25]): Not Active | Activity [26]: Non-toxic | IC50 [27]: 36 µM | Activity (Plasmodium berghei [28]): 100% | Activity (Plasmodium berghei [29]): 78% | inhibition in vivo at 100 mg/kg (Plasmodium berghei [30]): 99% | Activity (Blood): Non-toxic | Activity (Mus musculus [31]): Non-toxic
